Experimental data from ChEMBL document CHEMBL2146371, “Biologically active dibenzofurans from Pilidiostigma glabrum, an endemic Australian Myrtaceae” (J Nat Prod, 2012).
In brackets after ≈: the same amount, converted by molar mass. Activity calls are given as the source filed them. The calls are words filed in the database; no cut-off is given here.

Experiments:
[1] = system: Staphylococcus epidermidis; experiment: Antibacterial activity against Staphylococcus epidermidis ATCC 35984 after overnight incubation by broth microdilution method; assay type: functional
Outline: (§1)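 Broth microdilution (CLSI M7A7, modified) in tryptone soya broth with 0.025 g/mL glucose, replacing Mueller-Hinton. Compounds were 2-fold serially diluted in TSB containing 2% DMSO. Inoculum came from a 0.5 McFarland suspension diluted 1:100, giving about 5 × 10^5 cfu in 100 μL. Plates were incubated overnight at 37 °C. MIC = lowest concentration with no growth visible to the unaided eye.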

[2] = Cytotoxicity against Swiss albino mouse 3T3 cells; assay type: cell-based, NIH3T3; settings: read-out: ED50 (the source's name)
[3] = Cytotoxicity against mouse RAW264.7 cells after 24 hrs by ATPlite assay; assay type: cell-based; settings: read-out: ED50
Outline: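 RAW264 cells were plated at 30 000/well in DMEM with 10% FBS. Compounds were tested at six concentrations from DMSO stocks diluted 20-fold in medium, for 24 h at 37 °C, 5% CO2. Cellular ATP was read by ATPlite luminescence. Triplicate; ED50 with 95% CI from curve fitting.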

[4] = system: Staphylococcus epidermidis; experiment: Antibacterial activity against Staphylococcus epidermidis ATCC 35984 incubated overnight followed by compound transfer to TSB medium measured after overnight incubation by cell counting; assay type: functional
Staphylococcus aureus [5] = experiment: Antibacterial activity against Staphylococcus aureus ATCC 29213 after overnight incubation by broth microdilution method; assay type: functional; outline: as §1
Staphylococcus aureus [6] = experiment: Antibacterial activity against Staphylococcus aureus ATCC 29213 incubated overnight followed by compound transfer to TSB medium measured after overnight incubation by cell counting; assay type: functional
RAW264.7 [7] = experiment: Antiinflammatory activity in mouse RAW264.7 cells assessed as inhibition of LPS-induced TNFalpha production incubated for 1 hr prior to LPS-challenge measured after 20 hrs by immunoassay; assay type: functional, cell-based
Outline: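 TNF-α was measured by mouse ELISA kit in the same LPS-stimulated RAW264 supernatants as the nitrite assay. Compounds were added 1 h before LPS (10 μL of 10 μg/mL), followed by 20 h incubation.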

Escherichia coli = experiment: Antibacterial activity against Escherichia coli ATCC 25922 after overnight incubation by broth microdilution method; assay type: functional; outline: as §1
Staphylococcus aureus [8] = experiment: Antibacterial activity against Staphylococcus aureus ATCC 25923 incubated overnight followed by compound transfer to TSB medium measured after overnight incubation by cell counting; assay type: functional
RAW264.7 [9] = experiment: Antiinflammatory activity in mouse RAW264.7 cells assessed as inhibition of LPS-induced nitric oxide production incubated for 1 hr prior to LPS-challenge measured after 20 hrs by Griess method; assay type: functional, cell-based
Outline: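 RAW264 cells (10^6 cells/mL, 120 μL/well) were pre-incubated for 20 h. Compounds in DMSO, diluted 20-fold in medium, were added for 1 h. LPS (10 μL of 10 μg/mL) was then added and incubation continued for 20 h. Nitrite was measured by Griess reagent (23 °C, 20 min, A550) against 0–100 μM standards. Triplicate; expressed as a percentage of solvent control.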

RAW264.7 [10] = experiment: Selectivity index, ratio of cytotoxic ED50 for mouse RAW264.7 cells to IC50 for LPS-induced nitric oxide synthesis in mouse RAW264.7 cells; assay type: functional
Outline: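 Selectivity index = RAW264 cytotoxicity ED50 (24 h ATPlite) divided by IC50 for inhibition of LPS-induced nitrite production in RAW264 cells.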

[11] = Antiinflammatory activity in Swiss albino mouse 3T3 cells assessed as inhibition of calcium ionophore A23187-induced PGE2 synthesis incubated for 3 hrs prior to calcium ionophore A23187-challenge measured after 15 mins by enzyme immunoassay; assay type: functional, cell-based; settings: NIH3T3
Outline: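 3T3 cells were seeded at 27 × 10^3/well in phenol-red-free DMEM with 5% FBS and 5% newborn calf serum, then left to attach overnight. Compounds in DMSO (0.5% final) were added for 3 h at 37 °C. A23187 (0.5 mM, 10 μL/well) was then added for 15 min. Supernatant was diluted 81-fold and PGE2 measured by EIA. Triplicate; percent inhibition relative to DMSO control.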

[12] = Antioxidant activity against AAPH-induced fluorescein peroxidation assessed as trolox equivalent measured every min for 35 mins by fluorimetric analysis; assay type: functional
Outline: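 ORAC: samples were diluted from 20 mg/mL DMSO stock into 75 mM phosphate buffer (pH 7.4), then 2-fold serially, with each tested at two concentrations. Reaction used fluorescein (10 μL, 5 μM) and AAPH (170 μL, 20 mM). Fluorescence was read every minute for 35 min at 37 °C. Values come from a Trolox standard curve (12.5–100 μM) of net AUC and are given as μmol TE/g. Quadruplicate.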

Staphylococcus aureus [13] = experiment: Antibacterial activity against Staphylococcus aureus ATCC 25923 after overnight incubation by broth microdilution method; assay type: functional; outline: as §1
Pseudomonas aeruginosa = experiment: Antibacterial activity against Pseudomonas aeruginosa ATCC 27853 after overnight incubation by broth microdilution method; assay type: functional; outline: as §1
NIH3T3 = experiment: Selectivity index, ratio of cytotoxic ED50 for Swiss albino mouse 3T3 cells to IC50 for calcium ionophore A23187-induced PGE2 synthesis in Swiss albino mouse 3T3 cells; assay type: functional

| SMILES | MIC [1] | CC50 [2] | CC50 at 24 h [3] | MBC [4] | MIC (Staphylococcus aureus [5]) | MBC (Staphylococcus aureus [6]) | inhibition (RAW264.7 [7]) | MIC (Escherichia coli) | MBC (Staphylococcus aureus [8]) | IC50 (RAW264.7 [9]) | inhibition (RAW264.7 [9]) | Selectivity Index (RAW264.7 [10]) | IC50 [11] | Activity [12] | MIC (Staphylococcus aureus [13]) | MIC (Pseudomonas aeruginosa) | Selectivity Index (NIH3T3) |
| --- | --- | --- | --- | --- | --- | --- | --- | --- | --- | --- | --- | --- | --- | --- | --- | --- | --- |
| CC[C@H](C)C(=O)c1c(O)c(C)c(O)c2c1oc1c(C(=O)C(C)C)c(O)c(C)c(O)c12 | 6 µM (≈ 2.49 µg/mL) | 22.3 µM | 17.6 µM | 6 µM (≈ 2.49 µg/mL) | 12.1 µM (≈ 5.01 µg/mL) | 24.1 µM (≈ 9.99 µg/mL) | inactive | inactive | 24.1 µM (≈ 9.99 µg/mL) | 4.4 µM | Dose-dependent effect | 4 | > 200 µM | 6280 µmol/g | 6 µM (≈ 2.49 µg/mL) |  |  |
| Oc1cc(O)c2c(c1)O[C@H](c1ccc(O)c(O)c1)[C@H](O)C2 |  |  |  |  |  |  |  |  |  |  |  |  |  | 29200 µmol/g |  |  |  |
| Cc1c(O)c(C(=O)C(C)C)c2oc3c(C(=O)C(C)C)c(O)c(C)c(O)c3c2c1O | 13.2 µM (≈ 5.29 µg/mL) | 44 µM | 142 µM | 13.2 µM (≈ 5.29 µg/mL) | 26.5 µM (≈ 10.6 µg/mL) | 26.5 µM (≈ 10.6 µg/mL) | inactive | inactive | 26.5 µM (≈ 10.6 µg/mL) | 89 µM |  | 1.6 | > 200 µM | 609 µmol/g | 13.2 µM (≈ 5.29 µg/mL) | inactive |  |
| Cc1c(O)c(C(=O)C(C)C)c(O)c2c1oc1c(C)c(O)c(C(=O)C(C)C)c(O)c12 | 2.7 µM (≈ 1.08 µg/mL) | 15.3 µM | 12 µM | 22.7 µM (≈ 9.09 µg/mL) | 2.7 µM (≈ 1.08 µg/mL) | 11.4 µM (≈ 4.56 µg/mL) | inactive | inactive | 5.7 µM (≈ 2.28 µg/mL) | 3.4 µM | Dose-dependent effect | 3.53 | 4.5 µM | 1450 µmol/g | 2.7 µM (≈ 1.08 µg/mL) | inactive | 3.4 |
| C[C@H]1COc2c(N3CCN(C)CC3)c(F)cc3c(=O)c(C(=O)O)cn1c23 [LEVOFLOXACIN] | < 0.53 µM |  |  |  | < 0.53 µM |  |  | < 0.53 µM |  |  |  |  |  |  | < 0.53 µM | < 0.53 µM |  |
| CC[C@H](C)C(=O)c1c(O)c(C)c2oc3c(C)c(O)c(C(=O)CC(C)C)c(O)c3c2c1O [RHODOMYRTOXIN C] | 1.9 µM (≈ 0.814 µg/mL) | 7 µM | 1.4 µM | 1.9 µM (≈ 0.814 µg/mL) | 7.2 µM (≈ 3.09 µg/mL) | 7.2 µM (≈ 3.09 µg/mL) | inactive | inactive | 0.9 µM (≈ 0.386 µg/mL) | 1.2 µM | Dose-dependent effect | 1.17 | 3.4 µM | 1010 µmol/g | 0.9 µM (≈ 0.386 µg/mL) |  | 2.06 |
| CC[C@H](C)C(=O)c1c(O)c(C)c2oc3c(C)c(O)c(C(=O)C(C)C)c(O)c3c2c1O | 1.9 µM (≈ 0.787 µg/mL) | 9.4 µM | 6.5 µM | 3.9 µM (≈ 1.62 µg/mL) | 3.9 µM (≈ 1.62 µg/mL) | 3.9 µM (≈ 1.62 µg/mL) | inactive | inactive | 1.9 µM (≈ 0.787 µg/mL) | 0.6 µM | Dose-dependent effect | 10.83 | 6 µM | 2580 µmol/g | 0.5 µM (≈ 0.207 µg/mL) |  | 1.57 |
| CC[C@H](C)C(=O)c1c(O)c(C)c(O)c2c1oc1c(C(=O)[C@@H](C)CC)c(O)c(C)c(O)c12 | 3.7 µM (≈ 1.59 µg/mL) | 24.1 µM | 6.8 µM | 3.7 µM (≈ 1.59 µg/mL) | 7.2 µM (≈ 3.09 µg/mL) | 14.7 µM (≈ 6.3 µg/mL) | inactive | inactive | 3.7 µM (≈ 1.59 µg/mL) | 5 µM | Dose-dependent effect | 1.36 | > 200 µM | 3640 µmol/g | 3.7 µM (≈ 1.59 µg/mL) |  |  |
